This note sets out measurements from PubChem BioAssay.

Assay [1] can be described thus: inhibitors of TNFa-induced NFkB p65 translocation, primary screen, imaging, HUVEC, MLSMR starter and 10KST1 sets (AID 438;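 active = inhibition above 20% together with a positive visual image hit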;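 note: compound added about 3h40 before a 20 min TNFalpha stimulation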;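 for inhibition: signal is the nuclear over cytoplasmic p65 intensity ratio per well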). Conditions: HUVEC TNFa-induced p65 nuclear translocation; cell count: measured here: nuclei count (cytotoxicity indicator), at 2.08 µM; inhibition: at 2 µM, stronger effect = higher value, 0% TNFa-plus-vehicle, 100% no-TNFa wells.
Assay [2] in a line: inhibitors of mutant huntingtin aggregation, primary screen, imaging, exon1htt(103Q)mCFP cells, high-content imaging (AID 483;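 active = visual image review flags a hit and inhibition of aggregation exceeds 20%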;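 note: compound exposure lasted 3 days before fixation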;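 for nuclei count: percent of the per-plate median nuclei count of sample wells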). The settings on record: exon1htt(103Q)mCFP cell line, aggregate imaging, at 2 µM; inhibition of aggregation: stronger effect = higher value; nuclei count: measured here: cell count, toxicity.
A short description of assay [3]: inhibitors of E-selectin induction by TNFa, primary screen, imaging, HUVEC, immunofluorescence, MLSMR starter and 10KST1 sets (AID 487;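 active = visually confirmed hit in the image check and inhibition above 20%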;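 for inhibition: signal is fraction of cell area covered by stained E-selectin grains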;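 for nuclei count: 100% = median nuclei count of all wells on the same plate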). Conditions: HUVEC TNFalpha-induced E-selectin immunofluorescence imaging, at 2 µM; inhibition: stronger effect = higher value; nuclei count: measured here: cell number, toxicity.
Assay [4] addresses Voltage-gated potassium channel subunit beta-2 (Rattus norvegicus) (UniProt P62483). As to the kind of experiment: KvBeta enzyme negative modulators, primary screen, biochemical, NADPH fluorescence (AID 622;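 active = fluorescence slope higher than the sample average by over 3 SD, cut at about -0.22 in these data, passing the limit was not always enough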;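 note: slope of raw intensity against log time taken from 70 to 1610 s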). The settings on record: recombinant KvBeta, 4-cyanobenzaldehyde reduction, at 10 µM, stronger effect = higher value.
Assay [5] has the same target. As to the kind of experiment: KvBeta positive modulators, primary screen, biochemical, NADPH fluorescence (AID 623;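 active = NADPH fluorescence slope more negative than the mean of all samples by about 3 SD, 99.7% confidence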;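 note: fluorescence intensity change per second fitted from 20 to 320 s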). The settings on record: Recombinant KvBeta, NADPH fluorescence decrease slope, 10 min; at 10 µM; stronger effect = lower value.
The target in assay [6] is Alpha-2C adrenergic receptor (Homo sapiens) (UniProt P18825). As to the kind of experiment: modulators of alpha2C/GIRK thallium flux, primary screen, cell-based, HEK293 alpha2C/GIRK1/2 (AID 624;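 active = fluorescence slope after compound addition differing from the mean of all screened samples at 99.7% confidence, in either direction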;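 note: slope of fluorescence ratio to pre-addition baseline per second over 15 to 24 s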). The settings on record: thallium flux BTC fluorescence, at 10 µM, actives lie on both sides.
Alpha-2C adrenergic receptor (Homo sapiens), sequence (P18825 whole entry, looked up): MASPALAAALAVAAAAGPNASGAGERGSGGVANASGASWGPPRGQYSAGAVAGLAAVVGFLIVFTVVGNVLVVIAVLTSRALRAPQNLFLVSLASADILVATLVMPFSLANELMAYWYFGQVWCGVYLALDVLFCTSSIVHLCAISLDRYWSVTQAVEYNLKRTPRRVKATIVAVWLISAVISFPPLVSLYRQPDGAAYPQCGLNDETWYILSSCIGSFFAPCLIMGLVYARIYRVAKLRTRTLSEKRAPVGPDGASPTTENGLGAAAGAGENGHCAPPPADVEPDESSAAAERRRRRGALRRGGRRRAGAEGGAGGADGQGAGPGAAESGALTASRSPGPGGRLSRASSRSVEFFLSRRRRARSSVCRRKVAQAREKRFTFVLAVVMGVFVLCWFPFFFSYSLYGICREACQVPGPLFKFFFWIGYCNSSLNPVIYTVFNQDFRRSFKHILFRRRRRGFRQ
Assay [7] can be described thus: inhibitors of larval lipid processing in zebrafish, primary screen, whole organism, PED6 fluorescence, gall bladder and intestine (AID 686;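 active = a full or partial loss of lipid-probe fluorescence in the fish gall bladder, intestine or both, judged by eye; inactive = no fluorescence loss, or compound toxic to the fish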;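 note: larvae 5 to 7 days old with five fish per well; signal comes from phospholipase A2 cleavage of quenched PED6 carried via bile; overnight exposure to compound and PED6 before scoring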). The settings on record: Zebrafish larvae PED6 lipid processing, fluorescence scoring; screened at 20 µM (by protocol). The method, boiled down: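 Also added: quenched phospholipase substrate PED6, 100 nM final, ingested by larvae; System: zebrafish larvae, 5-7 d; Quantity: 5 larvae per well; Compound: 20 µM single dose; Schedule: overnight compound and PED6 incubation; Read-out: visual per-well fluorescence inhibition score; Measured by: By-eye fluorescence microscopy; Medium: E3.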

Assay [8] can be described thus: inhibitors of Sendai virus-induced IRF3 signaling, primary screen, TLR/RLR signaling modifier project, cell-based, Sendai virus stimulus, luciferase, 10K MLSCN set (AID 602276).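 Note: firefly luciferase from ISG56 promoter only with Renilla not read in this screen; 0% = Sendai virus plus DMSO and 100% = medium plus DMSO without virus.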 Conditions: HEK293 RL24 IRF3 luciferase reporter, at 10 µM, stronger effect = higher value. On the technique in general: In a reporter assay the amount or activity of a reporter protein is the signal.

Assay [9] is described as follows: inhibitors of poly I:C-induced TLR3 signaling, primary screen, cell-based, poly I:C stimulus, luciferase, 10K MLSCN set (AID 602277;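 active = inhibition of the reporter signal at or above 50%; inactive = inhibition below 50%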). Conditions: HEK293-TLR3 RL24 IRF3 luciferase reporter, at 10 µM, stronger effect = higher value.

Calls of active or inactive are those of the source.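 Rule for the calls, unless noted: active = inhibition at or above 50% at 10 µM; inactive = inhibition below 50%.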

Voltage-gated potassium channel subunit beta-2 (Rattus norvegicus), sequence (P62483 whole entry, looked up): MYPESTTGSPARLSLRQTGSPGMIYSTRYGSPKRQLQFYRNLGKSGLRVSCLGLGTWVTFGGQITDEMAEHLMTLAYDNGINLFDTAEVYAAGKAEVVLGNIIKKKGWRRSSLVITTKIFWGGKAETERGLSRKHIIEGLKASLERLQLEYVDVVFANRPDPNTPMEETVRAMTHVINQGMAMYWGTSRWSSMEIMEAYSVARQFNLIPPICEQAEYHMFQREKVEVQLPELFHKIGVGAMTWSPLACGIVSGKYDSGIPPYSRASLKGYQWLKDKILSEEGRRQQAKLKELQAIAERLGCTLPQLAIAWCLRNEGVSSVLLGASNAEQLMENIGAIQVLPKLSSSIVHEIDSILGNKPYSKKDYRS

Consider `COc1cc2cc(C(c3nnnn3C3CCCC3)N3CCCCCC3)c(=O)[nH]c2cc1OC` (stereo not drawn), for which, in assay [1], the cell count is 477. The inhibition was -13.3% (inactive) in assay [1], 40.8% (inactive) in assay [3], 17% (inactive) in assay [8] and 20.8% (inactive) in assay [9]. Also, in [2], the inhibition of aggregation was 22.5% (inactive). Moreover, the nuclei count amounted to 75% in assay [2] and 73.4% in assay [3]. For the same compound, the fluorescence slope in assay [4] is -0.351 (inactive). For the same compound, the NADPH fluorescence slope in [5] was -7.3e-05 (inactive). The slope in assay [6] is 0.00516 (inactive). Further, in assay [7], the outcome was inactive.

As for `O=C(CSc1nnc(-c2cccs2)o1)NCC1CN(Cc2ccccc2)CCO1` (stereo not drawn), the cell count in assay [1] was found to be 669. Also, the inhibition was 7.8% (inactive) in assay [1], -87.4% (inactive) in [3], -0.491% (inactive) in assay [8] and -12.1% (inactive) in [9]. For the same compound, the inhibition of aggregation in assay [2] was 4.9% (inactive). Besides, the nuclei count in assay [2] turned out to be 92.2%; in assay [3], 140%. Further, in assay [4], the fluorescence slope is -0.607 (inactive). The NADPH fluorescence slope in [5] is -6.7e-06 (inactive). For the same compound, the slope in [6] was 0.00563 (inactive).

In the case of `CCOC(=O)c1sc2nc(SCC#N)n(CCCN3CCCC3=O)c(=O)c2c1C`, the cell count in assay [1] came to 399. Also, the inhibition was 3.4% (inactive) in [1], 49% (inactive) in [3], 4.69% (inactive) in assay [8] and -8.03% (inactive) in assay [9]. In addition, in assay [2], the inhibition of aggregation was -11.9% (inactive). Besides, the figures for the nuclei count in assay [2] and in assay [3] were 89.9% and 96.1%, respectively. Further, the fluorescence slope in assay [4] is -0.461 (inactive). Also, in assay [5], the NADPH fluorescence slope is -6.7e-05 (inactive). In addition, in assay [6], the slope is 0.00586 (inactive).

In the case of `COC(=O)C1C(=O)C2=C(CC1C)NC(=O)CC2c1ccccc1` (stereo not drawn), in [1], the cell count is 285. Further, the inhibition was -14.6% (inactive) in [1], 48.6% (inactive) in assay [3], 9.64% (inactive) in assay [8] and 22.4% (inactive) in assay [9]. Besides, the inhibition of aggregation in [2] is 14.6% (inactive). Besides, the nuclei count in [2] turned out to be 92.8%; in [3], 80.1%. Moreover, the fluorescence slope in assay [4] was -0.388 (inactive). In addition, the NADPH fluorescence slope in [5] is -4.9e-05 (inactive). For the same compound, in [6], the slope is 0.00369 (inactive).

Regarding `O=C(CN(c1ccc(F)cc1)S(=O)(=O)c1ccc2c(c1)OCCO2)Nc1cccnc1`, the cell count in assay [1] was determined as 757. The inhibition in [1] was 1.6% (inactive); in assay [3], -19.1% (inactive); in assay [8] it was 7.14% (inactive); in assay [9], 18.5% (inactive). The inhibition of aggregation in assay [2] was 7% (inactive). In addition, the nuclei count was found to be 93.5% in [2] and 111% in assay [3]. Also, in [4], the fluorescence slope is -0.453 (inactive). For the same compound, in assay [5], the NADPH fluorescence slope is -4.5e-05 (inactive). For the same compound, the slope in assay [6] was 0.00513 (inactive). The result in assay [7] was inactive.

On to `Cc1cc(C(=O)COC(=O)CCc2nc3ccccc3s2)c(C)n1C`, for which, in assay [1], the cell count turned out to be 170. For the same compound, the inhibition was -10.5% (inactive) in assay [1], -16% (inactive) in assay [3], 16.3% (inactive) in [8] and 7.6% (inactive) in [9]. Moreover, the inhibition of aggregation in assay [2] was 14.2% (inactive). The nuclei count in assay [2] came out at 108%; in assay [3] it was 96%. Also, the fluorescence slope in [4] was -0.454 (inactive). In assay [5], the NADPH fluorescence slope is -3.3e-05 (inactive). Also, the slope in [6] is 0.00538 (inactive). Further, the result in [7] was inactive.

As for `CCOc1ccccc1C1N(c2ccc(F)cc2)C(=O)C2CCCN21` (stereo not drawn), in assay [1], the cell count came to 465. Besides, the inhibition in assay [1] was -0.3% (inactive); in [3], 45.7% (inactive); in assay [8] it was 13.2% (inactive); in [9], 17.1% (inactive). For the same compound, the inhibition of aggregation in assay [2] was -10.1% (inactive). Moreover, the nuclei count in assay [2] was 103%; in assay [3], 91.5%. Moreover, the fluorescence slope in assay [4] was -0.349 (inactive). The NADPH fluorescence slope in [5] is -4.9e-05 (inactive). Also, in assay [6], the slope is 0.00484 (inactive). Further, the compound was classed as inactive in assay [7].

For `Cc1nc2cc(NC(=O)N3c4ccccc4CC3C)ccc2o1` (stereo not drawn), the cell count in [1] was found to be 574. Besides, the inhibition in [1] was -2.2% (inactive); in assay [3] it was -10.4% (inactive); in assay [8], 1.7% (inactive); in [9] it was -4% (inactive). For the same compound, in assay [2], the inhibition of aggregation was 7.4% (inactive). Moreover, the figures for the nuclei count in assay [2] and in [3] were 56.2% and 96.8%, respectively. Moreover, the fluorescence slope in assay [4] was -0.394 (inactive). Also, in assay [5], the NADPH fluorescence slope is -5.4e-05 (inactive). Moreover, the slope in assay [6] was 0.00476 (inactive). Besides, the outcome in [7] was inactive.

Take `O=C(Nc1ccccc1)N(CCCN1CCOCC1)Cc1cc2cc3c(cc2[nH]c1=O)OCCO3`: the cell count in [1] was determined as 390. Further, the inhibition is 8% (inactive) in [1], -24.2% (inactive) in assay [3], -3.35% (inactive) in [8] and 8.69% (inactive) in [9]. In [2], the inhibition of aggregation was 20.1% (inactive). Moreover, the values for the nuclei count in assay [2] and in assay [3] were 70.5% and 98.3%, respectively. In addition, the fluorescence slope in [4] is -0.412 (inactive). Further, the NADPH fluorescence slope in [5] is -4.1e-05 (inactive). Besides, in [6], the slope was 0.00525 (inactive). Also, the outcome in assay [7] was inactive.

In the case of `CCN1CCN(c2nc3c(c(=O)n(C)c(=O)n3C)n2Cc2cccc3ccccc23)CC1`, the cell count in assay [1] is 471. In addition, the inhibition was -6% (inactive) in assay [1], 35.5% (inactive) in [3], 12.4% (inactive) in [8] and 18.7% (inactive) in assay [9]. For the same compound, the inhibition of aggregation in assay [2] was 14.8% (inactive). In addition, the nuclei count was 85.1% in [2] and 80.6% in [3]. The fluorescence slope in assay [4] is -0.46 (inactive). Moreover, the NADPH fluorescence slope in assay [5] is -5.6e-05 (inactive). For the same compound, in assay [6], the slope is 0.00535 (inactive). The call in [7] was inactive.

`CC(C)OC(=O)c1cc(NC(=O)C2C3CCC(O3)C2C(=O)O)cc(C(=O)OC(C)C)c1` (stereo not drawn): the cell count in [1] is 418. Besides, the inhibition in [1] is 4.2% (inactive); in assay [3], -49.1% (inactive); in assay [8], 20.3% (inactive); in assay [9], 13.2% (inactive). The inhibition of aggregation in [2] was 7.3% (inactive). In addition, the nuclei count in assay [2] came to 108%; in assay [3], 113%. Also, in [4], the fluorescence slope was -0.454 (inactive). In addition, the NADPH fluorescence slope in assay [5] was -5.2e-05 (inactive). Besides, the slope in assay [6] is 0.00511 (inactive). In addition, the call in [7] was inactive.

As to `CN(CCNC(=O)c1ccc(N2CCCC2=O)cc1)CCc1ccccc1`, in assay [1], the cell count came out at 624. Moreover, the inhibition is -24% (inactive) in assay [1], -79.5% (inactive) in [3], 6.9% (inactive) in assay [8] and 10.4% (inactive) in assay [9]. For the same compound, the inhibition of aggregation in [2] was 17.8% (inactive). Moreover, the nuclei count in assay [2] is 84.6%; in assay [3], 111%. The fluorescence slope in assay [4] was -0.393 (inactive). The NADPH fluorescence slope in [5] was -2.4e-05 (inactive). In [6], the slope is 0.00561 (inactive). For the same compound, the compound was classed as inactive in [7].

With `Cc1ccc(Cl)cc1N1CCN(C(=O)c2cn(C)c(=O)c3c2c2ccccc2n3C)CC1`, the cell count in [1] is 270. The inhibition in assay [1] was -3.3% (inactive); in [3], -33.6% (inactive); in [8], 16.1% (inactive); in assay [9], 28% (inactive). In [2], the inhibition of aggregation is 17.2% (inactive). Also, the nuclei count in assay [2] was 8%; in [3], 114%. Further, in assay [4], the fluorescence slope was -0.352 (inactive). Further, the NADPH fluorescence slope in [5] was -2e-05 (inactive). The slope in assay [6] was 0.00673 (inactive). The call in assay [7] was inactive.

As usually defined, the inhibition is the change of the read-out against control, counted positive when it falls.
